Source: ChEMBL document CHEMBL1134405 (J Med Chem, 2001)
Calls of active or inactive are those of the source. The rule behind the calls is not given here. Peptide text beside a SMILES is read from it.

Columns and labels:
[1] = molecular target: T1, Glucagon receptor (Rattus norvegicus, UniProt P30082); test: Compound was evaluated for its ability to displace radiolabeled glucagon
Procedure, shortened: (§1)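 Incubation 10 min at 30 °C, then ice cooling and filtration on 0.45 μm cellulose acetate, gamma counting. Nonspecific binding taken with 1024 nM unlabeled peptide and subtracted. Read as % inhibition of specific binding. Triplicates, repeated twice.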

[2] = pA2 value, a dose-response plot was obtained by determining the response when the concentration of glucagon was varied while the concentration was kept same.
[3] = molecular target: T2, Adenylate cyclase (Rattus norvegicus) (UniProt D4A3N4+P26770+Q04400+P26769+Q03343+P40146+Q8CFM9+P21932); test: Relative potency was evaluated by measuring potency for conversion of [alpha-32P]ATP to cyclic 3',5'-AMP relative to glucagon; format: protein assay
[4] = molecular target: Glucagon receptor (Rattus norvegicus) (UniProt P30082); test: Relative binding by measuring competition for glucagon receptor between [125]glucagon and the compound.; procedure, shortened: as §1
[5] = A dose-response plot was obtained by determining the response when the concentration of glucagon was varied while the concentration was kept same.
[6] = molecular target: T1, Glucagon receptor; test: IC50 value was expressed as inhibition of [125]glucagon specific binding.; procedure, shortened: as §1
[7] = molecular target: T2, Adenylate cyclase (Rattus norvegicus); test: Adenylate cyclase stimulation; Inactive up to 100 uM.; format: protein assay
[8] = molecular target: T2, Adenylate cyclase (Rattus norvegicus); test: Maximum stimulation of adenylate cyclase.; format: protein assay
[9] = molecular target: Glucagon receptor (Rattus norvegicus) (UniProt P30082); test: Compound was evaluated for its ability to displace radiolabeled glucagon (inactive up to 100 uM); procedure, shortened: as §1
[10] = molecular target: Adenylate cyclase; test: Adenylate cyclase activity of the compound, expressed as effective concentration; format: protein assay
Procedure, shortened: (§2)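 Rat liver plasma membranes (male Sprague–Dawley, 200–250 g; sucrose-gradient purified), 35 μg protein in 0.1 mL with 1 mM [α-32P]ATP, 5 mM MgCl2, GTP, 1 mM EDTA, 1 mM cAMP plus [3H]cAMP tracer, 25 mM Tris pH 7.5, 0.4% BSA, phosphocreatine/creatine kinase regeneration. Labeled cAMP isolated by sequential Dowex and alumina chromatography.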

[11] = molecular target: Adenylate cyclase; test: Effective concentration required for 50% conversion of [alpha-32P]ATP to cyclic 3',5'-AMP.; format: protein assay; procedure, shortened: as §2
[12] = molecular target: T2, Adenylate cyclase (Rattus norvegicus); test: Adenylate cyclase activity of the compound, evaluated for the percentage maximum stimulation; format: protein assay; procedure, shortened: as §2
[13] = molecular target: Glucagon receptor (Rattus norvegicus) (UniProt P30082); test: Relative binding was evaluated by measuring competition for glucagon receptor between [125I]glucagon and the compound.
[14] = molecular target: T2, Adenylate cyclase (Rattus norvegicus); test: Adenylate cyclase activity of the compound, expressed as effective concentration (inactive up to 100 uM); format: protein assay
Procedure, shortened: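 Adenylate cyclase in rat liver plasma membranes (35 μg protein), in 0.1 mL of 1 mM [α-32P]ATP, 5 mM MgCl2, […], 1 mM EDTA, 1 mM cAMP with [3H]cAMP tracer, 25 mM Tris pH 7.5, 0.4% BSA, plus a phosphocreatine/creatine phosphokinase regenerating system. [32P]cAMP isolated on Dowex and alumina columns.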

T1 sequence (P30082 whole entry): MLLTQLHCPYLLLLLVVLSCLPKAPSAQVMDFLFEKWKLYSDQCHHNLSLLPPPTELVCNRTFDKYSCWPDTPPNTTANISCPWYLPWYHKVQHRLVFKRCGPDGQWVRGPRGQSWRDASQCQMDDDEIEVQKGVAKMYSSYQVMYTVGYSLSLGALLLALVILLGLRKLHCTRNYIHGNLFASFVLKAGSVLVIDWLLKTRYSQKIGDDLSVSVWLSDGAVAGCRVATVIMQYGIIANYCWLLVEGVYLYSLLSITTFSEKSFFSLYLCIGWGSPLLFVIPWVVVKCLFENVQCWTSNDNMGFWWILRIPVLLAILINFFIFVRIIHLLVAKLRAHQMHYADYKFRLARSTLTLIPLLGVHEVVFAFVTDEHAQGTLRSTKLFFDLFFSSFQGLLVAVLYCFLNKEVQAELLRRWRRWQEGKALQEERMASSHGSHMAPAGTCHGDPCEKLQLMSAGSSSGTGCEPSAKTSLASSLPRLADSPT
Sequence of Glucagon receptor (Rattus norvegicus) (P30082 whole entry): as above

CSCC[C@H](NC(=O)[C@H](CC(C)C)NC(=O)[C@H](Cc1c[nH]c2ccccc12)NC(=O)[C@H](CCC(N)=O)NC(=O)[C@@H](NC(=O)[C@H](Cc1ccccc1)NC(=O)[C@H](CC(=O)O)NC(=O)[C@H](CCC(N)=O)NC(=O)[C@H](C)NC(=O)[C@H](CCCN=C(N)N)NC(=O)[C@H](CCCN=C(N)N)NC(=O)[C@H](CO)NC(=O)[C@H](CC(=O)O)NC(=O)[C@H](CC(C)C)NC(=O)[C@H](Cc1ccc(O)cc1)NC(=O)[C@H](CCCCN)NC(=O)[C@H](CO)NC(=O)[C@H](Cc1ccc(O)cc1)NC(=O)[C@H](CCC(=O)O)NC(=O)[C@H](CO)NC(=O)[C@@H](NC(=O)[C@H](Cc1ccccc1)NC(=O)[C@@H](NC(=O)CNC(=O)[C@H](CCC(N)=O)NC(=O)[C@@H](N)CO)[C@@H](C)O)[C@@H](C)O)C(C)C)C(=O)N[C@@H](CC(N)=O)C(=O)N[C@H](C(N)=O)[C@@H](C)O
IC50 [1]: 3.75 nM
pA2 [2]: 7.25

CC(C)C[C@H](NC(=O)[C@H](Cc1ccc(O)cc1)NC(=O)[C@H](CCCCN)NC(=O)[C@H](CO)NC(=O)[C@H](Cc1ccc(O)cc1)NC(=O)[C@H](CC(=O)O)NC(=O)[C@H](CO)NC(=O)[C@@H](NC(=O)[C@H](Cc1ccccc1)NC(=O)[C@@H](NC(=O)CNC(=O)[C@H](CCC(N)=O)NC(=O)[C@H](CO)NC(=O)[C@@H](N)Cc1c[nH]cn1)[C@@H](C)O)[C@@H](C)O)C(=O)N[C@@H](CC(=O)O)C(=O)N[C@@H](CO)C(=O)N[C@@H](CCCN=C(N)N)C(=O)N[C@@H](CCCN=C(N)N)C(=O)N[C@@H](C)C(=O)N[C@@H](CCC(N)=O)C(=O)N[C@@H](CC(=O)O)C(=O)N[C@@H](Cc1ccccc1)C(=O)N[C@H](C(=O)N[C@@H](CCC(N)=O)C(=O)O)C(C)C
Relative potency [3]: 0.0002%
Relative binding [4]: 0.0002%

CC(C)C[C@H](NC(=O)[C@H](Cc1ccc(O)cc1)NC(=O)[C@H](CCCCN)NC(=O)[C@H](CO)NC(=O)[C@H](Cc1ccc(O)cc1)NC(=O)[C@H](CC(=O)O)NC(=O)[C@H](CO)NC(=O)[C@@H](NC(=O)[C@H](Cc1ccccc1)NC(=O)[C@@H](NC(=O)CNC(=O)[C@H](CCC(N)=O)NC(=O)[C@H](CO)NC(=O)[C@@H](N)Cc1c[nH]cn1)[C@@H](C)O)[C@@H](C)O)C(=O)N[C@@H](CC(=O)O)C(=O)O
Relative potency [3]: < 0.0001%
Relative binding [4]: < 0.0001%

CC(C)C[C@H](NC(=O)[C@H](Cc1ccc(O)cc1)NC(=O)[C@H](CCCCN)NC(=O)[C@H](CO)NC(=O)[C@H](Cc1ccc(O)cc1)NC(=O)[C@H](CC(=O)O)NC(=O)[C@H](CO)NC(=O)[C@@H](NC(=O)[C@H](Cc1ccccc1)NC(=O)[C@@H](NC(=O)CNC(=O)[C@H](CCC(N)=O)NC(=O)[C@H](CO)NC(=O)[C@@H](N)Cc1c[nH]cn1)[C@@H](C)O)[C@@H](C)O)C(=O)N[C@@H](CC(N)=O)C(=O)N[C@@H](CO)C(=O)N[C@@H](CCCN=C(N)N)C(=O)O
Relative potency [3]: 0.0001%
Relative binding [4]: 0.0001%

CSCC[C@H](NC(=O)[C@H](CC(C)C)NC(=O)[C@H](Cc1c[nH]c2ccccc12)NC(=O)[C@H](CCC(N)=O)NC(=O)[C@@H](NC(=O)[C@H](Cc1ccccc1)NC(=O)[C@H](CC(=O)O)NC(=O)[C@H](CCC(N)=O)NC(=O)[C@H](C)NC(=O)[C@H](CCCN=C(N)N)NC(=O)[C@H](CCCN=C(N)N)NC(=O)[C@H](CO)NC(=O)[C@H](CC(=O)O)NC(=O)[C@H](CC(C)C)NC(=O)[C@H](Cc1ccc(O)cc1)NC(=O)[C@H](CCCCN)NC(=O)[C@H](CO)NC(=O)[C@H](Cc1ccc(O)cc1)NC(=O)CCCCCc1ccccc1)C(C)C)C(=O)N[C@@H](CC(N)=O)C(=O)N[C@H](C(N)=O)[C@@H](C)O (HELM PEPTIDE1{[O=C(CCCCCc1ccccc1)[*:2]].Y.S.K.Y.L.D.S.R.R.A.Q.D.F.V.Q.W.L.M.N.T.[am]}$$$$V2.0)
pA2 [5]: 7.37

CSCC[C@H](NC(=O)[C@H](CC(C)C)NC(=O)[C@H](Cc1c[nH]c2ccccc12)NC(=O)[C@H](CCC(N)=O)NC(=O)[C@@H](NC(=O)[C@H](Cc1ccccc1)NC(=O)[C@H](CC(=O)O)NC(=O)[C@H](CCC(N)=O)NC(=O)[C@H](C)NC(=O)[C@H](CCCN=C(N)N)NC(=O)[C@H](CCCN=C(N)N)NC(=O)[C@H](CO)NC(=O)[C@H](CC(=O)O)NC(=O)[C@H](CC(C)C)NC(=O)[C@H](Cc1ccc(O)cc1)NC(=O)[C@H](CCCCN)NC(=O)[C@H](CO)NC(=O)[C@H](Cc1ccc(O)cc1)NC(=O)CCCc1ccccc1)C(C)C)C(=O)N[C@@H](CC(N)=O)C(=O)N[C@H](C(N)=O)[C@@H](C)O (HELM PEPTIDE1{[O=C(CCCc1ccccc1)[*:2]].Y.S.K.Y.L.D.S.R.R.A.Q.D.F.V.Q.W.L.M.N.T.[am]}$$$$V2.0)
pA2 [5]: 7.38

CSCC[C@H](NC(=O)[C@H](CC(C)C)NC(=O)[C@H](Cc1c[nH]c2ccccc12)NC(=O)[C@H](CCC(N)=O)NC(=O)[C@@H](NC(=O)[C@H](Cc1ccccc1)NC(=O)[C@H](CC(=O)O)NC(=O)[C@H](CCC(N)=O)NC(=O)[C@H](C)NC(=O)[C@H](CCCN=C(N)N)NC(=O)[C@H](CCCN=C(N)N)NC(=O)[C@H](CO)NC(=O)[C@H](CC(=O)O)NC(=O)[C@H](CC(C)C)NC(=O)[C@H](Cc1ccc(O)cc1)NC(=O)[C@H](CCCCN)NC(=O)[C@H](CO)NC(=O)[C@H](Cc1ccc(O)cc1)NC(=O)Cc1ccccc1)C(C)C)C(=O)N[C@@H](CC(N)=O)C(=O)N[C@H](C(N)=O)[C@@H](C)O (HELM PEPTIDE1{[O=C(Cc1ccccc1)[*:2]].Y.S.K.Y.L.D.S.R.R.A.Q.D.F.V.Q.W.L.M.N.T.[am]}$$$$V2.0)
IC50 [6]: 249 nM
pA2 [5]: 7.37

CSCC[C@H](NC(=O)[C@H](CC(C)C)NC(=O)[C@H](Cc1c[nH]c2ccccc12)NC(=O)[C@H](CCC(N)=O)NC(=O)[C@@H](NC(=O)[C@H](Cc1ccccc1)NC(=O)[C@H](CC(=O)O)NC(=O)[C@H](CCC(N)=O)NC(=O)[C@H](C)NC(=O)[C@H](CCCN=C(N)N)NC(=O)[C@H](CCCN=C(N)N)NC(=O)[C@H](CO)NC(=O)[C@H](CC(=O)O)NC(=O)[C@H](CC(C)C)NC(=O)[C@H](Cc1ccc2ccccc2c1)NC(=O)[C@H](CCCCN)NC(=O)[C@H](CO)NC(=O)[C@H](Cc1ccc2ccccc2c1)NC(C)=O)C(C)C)C(=O)N[C@@H](CC(N)=O)C(=O)N[C@H](C(N)=O)[C@@H](C)O (HELM PEPTIDE1{[ac].[O=C([C@H](Cc1ccc2ccccc2c1)N[*:1])[*:2]].S.K.[O=C([C@H](Cc1ccc2ccccc2c1)N[*:1])[*:2]].L.D.S.R.R.A.Q.D.F.V.Q.W.L.M.N.T.[am]}$$$$V2.0)
IA [7]: Inactive up to 100 uM
Max stimulation [8]: 0%
pA2 [5]: 6.87
Relative binding [4]: 0.19%

CSCC[C@H](NC(=O)[C@H](CC(C)C)NC(=O)[C@H](Cc1c[nH]c2ccccc12)NC(=O)[C@H](CCC(N)=O)NC(=O)[C@@H](NC(=O)[C@H](Cc1ccccc1)NC(=O)[C@H](CC(=O)O)NC(=O)[C@H](CCC(N)=O)NC(=O)[C@H](C)NC(=O)[C@H](CCCNC(=N)N)NC(=O)[C@H](CCCNC(=N)N)NC(=O)[C@H](CO)NC(=O)[C@H](CC(=O)O)NC(=O)[C@H](CC(C)C)NC(=O)[C@H](Cc1ccc2ccccc2c1)NC(=O)[C@H](CCCCN)NC(=O)[C@H](CO)NC(=O)[C@H](Cc1ccc2ccccc2c1)NC(C)=O)C(C)C)C(=O)N[C@@H](CC(N)=O)C(=O)N[C@H](C(N)=O)[C@@H](C)O (HELM PEPTIDE1{[ac].[O=C([C@H](Cc1ccc2ccccc2c1)N[*:1])[*:2]].S.K.[O=C([C@H](Cc1ccc2ccccc2c1)N[*:1])[*:2]].L.D.S.R.R.A.Q.D.F.V.Q.W.L.M.N.T.[am]}$$$$V2.0)
IC50 [6]: 800 nM

Ac-FTSDYSKYL-NH2
IA [7]: Inactive up to 100 uM
Max stimulation [8]: 0%
Relative binding [4]: 0%
IA [9]: Inactive up to 100 uM

Ac-FTSDYSKYLDSRRAQDFVQWLMNT-NH2
IC50 [6]: 31 nM
pA2 [5]: 6.57

Ac-YSKYLDSRRAQDFVQWLMNT-NH2 [listing 1 of 2 here]
pA2 [5]: 7.44

Ac-YSKYLDSRRAQDFVQWLMNT-NH2 [listing 2 of 2 here]
IC50 [6]: 60 nM

GLUCAGON [listing 1 of 2 here]
EC50 [10]: 5.9 nM
EC50 [11]: 8 nM

GLUCAGON [listing 2 of 2 here]
Max stimulation [12]: 100%
Relative binding [4]: 100%

H-DSRRAQDFVQWL-NH2
IA [7]: Inactive up to 100 uM
Max stimulation [8]: 0%
Relative binding [4]: 0%
IA [9]: Inactive up to 100 uM

H-HSQGTF-OH
Relative potency [3]: < 0.0001%
Relative binding [13]: < 0.0001%

H-HSQGTFTSDYS-NH2
Max stimulation [8]: 0%
IA [14]: Inactive up to 100 uM
Relative binding [4]: 0%
IA [9]: Inactive up to 100 uM

H-SQGTTSEYSKYLDSRRAQDFVQWLMNT-NH2
IC50 [1]: 48 nM
pA2 [2]: 8.2

H-TFTSDYSKYLDS-NH2
Max stimulation [8]: 0%
IA [14]: Inactive up to 100 uM
Relative binding [4]: 0%
IA [9]: Inactive up to 100 uM

H-YSKYLDSRRAQ-NH2
IA [7]: Inactive up to 100 uM
Max stimulation [8]: 0%
Relative binding [4]: 0%
IA [9]: Inactive up to 100 uM
